Laboratory results taken from ChEMBL document CHEMBL3808332, “Identification of novel aminopiperidine derivatives for antibacterial activity against Gram-positive bacteria” (Bioorg Med Chem Lett, 2016).
pIC50: −log10 of the molar value. In brackets after ≈: the same amount, converted by molar mass.

Experiments:
[1] = system: Enterococcus faecium; assay: Antibacterial activity against vancomycin-resistant Enterococcus faecium after 24 hrs by microdilution method; type: functional
[2] = system: Escherichia coli; assay: Antibacterial activity against Escherichia coli after 24 hrs by microdilution method; type: functional
[3] = system: Staphylococcus aureus; assay: Antibacterial activity against methicillin-resistant Staphylococcus aureus after 24 hrs by microdilution method; type: functional
[4] = system: Pseudomonas aeruginosa; assay: Antibacterial activity against Pseudomonas aeruginosa after 24 hrs by microdilution method; type: functional
[5] = system: Enterococcus faecalis; assay: Antibacterial activity against vancomycin-resistant Enterococcus faecalis after 24 hrs by microdilution method; type: functional
[6] = system: Streptococcus pneumoniae; assay: Antibacterial activity against Penicillin-resistant Streptococcus pneumoniae after 24 hrs by microdilution method; type: functional
[7] = target: T1, Peptide deformylase (Staphylococcus aureus) (UniProt P68826); assay: Inhibition of Staphylococcus aureus PDF using formyl-methionine-alanine-serine as substrate assessed as increase in NADH levels at 30 nM by microtiter ELISA
T1 sequence (whole entry): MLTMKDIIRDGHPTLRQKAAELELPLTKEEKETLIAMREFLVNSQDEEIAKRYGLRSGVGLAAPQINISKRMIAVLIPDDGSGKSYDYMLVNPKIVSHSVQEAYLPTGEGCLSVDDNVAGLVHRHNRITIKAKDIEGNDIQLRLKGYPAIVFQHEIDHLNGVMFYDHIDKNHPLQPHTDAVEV

[8] = target: T2, Peptide deformylase (Staphylococcus aureus, UniProt P68826); assay: Inhibition of Staphylococcus aureus PDF using formyl-methionine-alanine-serine as substrate assessed as increase in NADH levels by microtiter ELISA
T2 sequence (P68826 whole entry): T1 sequence (whole entry)

[9] = target: T1, Peptide deformylase (Staphylococcus aureus); assay: Inhibition of Staphylococcus aureus PDF using formyl-methionine-alanine-serine as substrate assessed as increase in NADH levels at 10 nM by microtiter ELISA
[10] = Plasma clearance in iv/po dosed mouse by LC-MS/MS analysis; type: ADME, organism-based
Outline: (§1)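 Mice, n = 3–5 per group, given the compound intravenously and orally. Plasma pharmacokinetic parameters were derived: total plasma clearance, steady-state volume of distribution, apparent terminal elimination half-life, Tmax after oral dosing, and absolute oral bioavailability (%F).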

[11] = system: Streptococcus pneumoniae; assay: Antibacterial activity against Penicillin-resistant Streptococcus pneumoniae yonsei 15 infected in po dosed immunosuppressed mouse model assessed as inhibition of pulmonary infection administered bid for 3 days; type: functional; conditions: yonsei 15, po, 72 h
Outline: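 Lung infection in immunosuppressed mice (n = 6/group) by intranasal inoculation with penicillin-resistant S. pneumoniae Yonsei15 at 1 × 10⁶ CFU per mouse. Treatment was oral, twice daily for 3 days. Day-7 survival was analysed by probit to give ED50 and 95% CI.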

[12] = system: Enterococcus faecium; assay: Antibacterial activity against vancomycin-resistant Enterococcus faecium infected in po dosed immunosuppressed mouse model assessed as inhibition of systemic infection administered bid for 3 days; type: functional; conditions: 72 h
Outline: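 Immunosuppressed mice (n = 6/group) received a systemic ip infection with a standard vancomycin-resistant E. faecium strain at 1 × 10⁹ CFU per mouse. Dosing was oral, BID, for 3 days. ED50 and 95% CI came from probit analysis of day-7 survival.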

[13] = system: Staphylococcus aureus; assay: Antibacterial activity against methicillin-resistant Staphylococcus aureus infected in po dosed mouse model assessed as inhibition of systemic infection administered bid for 3 days; type: functional; conditions: 72 h
Outline: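 Normal mice (n = 6/group) given a systemic ip challenge with a standard MRSA strain at 2 × 10⁸ CFU per mouse. Oral treatment twice daily for 3 days. Survival was scored at day 7, and ED50 with 95% CI was derived by probit analysis.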

[14] = Apparent terminal half life in iv/po dosed mouse plasma by LC-MS/MS analysis; type: ADME, organism-based; conditions: read-out: betat1/2(app) (converted); outline: as §1
[15] = Apparent oral bioavailability in mouse plasma by LC-MS/MS analysis; type: ADME, organism-based; outline: as §1
[16] = Volume of distribution at steady state in iv/po dosed mouse plasma by LC-MS/MS analysis; type: ADME, organism-based; conditions: read-out: Vdss; outline: as §1
[17] = Tmax in iv/po dosed mouse plasma by LC-MS/MS analysis; type: ADME, organism-based; outline: as §1
[18] = target: T1, Peptide deformylase (Staphylococcus aureus); assay: Inhibition of Staphylococcus aureus PDF using formyl-methionine-alanine-serine as substrate assessed as increase in NADH levels at 3 nM by microtiter ELISA
[19] = target: T1, Peptide deformylase (Staphylococcus aureus); assay: Inhibition of Staphylococcus aureus PDF using formyl-methionine-alanine-serine as substrate assessed as increase in NADH levels at 100 nM by microtiter ELISA

SMILES	MIC [1] [µg/mL]	MIC [2] [µg/mL]	MIC [3] [µg/mL]	MIC [4] [µg/mL]	MIC [5] [µg/mL]	MIC [6] [µg/mL]	other results
CC(C)(C)[C@H](NC(=O)[C@H](CC1CCCC1)CN(O)C=O)C(=O)N1CCC(Nc2ccc3cn[nH]c3c2)CC1	1.6 (≈ 3.04 µM)	> 50	12.5 (≈ 23.7 µM)	> 50	6.3 (≈ 12 µM)	0.4 (≈ 0.759 µM)	
COC(=O)c1ccc(CNC2CCN(C(=O)[C@@H](NC(=O)[C@H](CC3CCCC3)CN(O)C=O)C(C)(C)C)CC2)cc1	3.1 (≈ 5.55 µM)		12.5 (≈ 22.4 µM)		6.3 (≈ 11.3 µM)	0.8 (≈ 1.43 µM)	
CC(C)(C)[C@H](NC(=O)[C@H](CC1CCCC1)CN(O)C=O)C(=O)N1CCC(NCc2ccc(O)c(O)c2)CC1	> 50		> 50		> 50	12.5 (≈ 23.5 µM)	
CC(C)(C)[C@H](NC(=O)[C@H](CC1CCCC1)CN(O)C=O)C(=O)N1CCC(NCc2ccc(F)cc2)CC1	0.4 (≈ 0.771 µM)		6.3 (≈ 12.1 µM)		3.1 (≈ 5.98 µM)	0.4 (≈ 0.771 µM)	
COc1ccc(CNC2CCN(C(=O)[C@@H](NC(=O)[C@H](CC3CCCC3)CN(O)C=O)C(C)(C)C)CC2)c(OC)c1	3.1 (≈ 5.53 µM)		25 (≈ 44.6 µM)		6.3 (≈ 11.2 µM)	0.8 (≈ 1.43 µM)	
CC(C)(C)[C@H](NC(=O)[C@H](CC1CCCC1)CN(O)C=O)C(=O)N1CCC(NCc2ccc(O)cc2)CC1	50 (≈ 96.8 µM)		> 50		> 50	3.1 (≈ 6 µM)	
CC(C)(C)[C@H](NC(=O)[C@H](CC1CCCC1)CN(O)C=O)C(=O)N1CCC(NCc2cc(F)c(F)cc2F)CC1	0.8 (≈ 1.44 µM)		1.6 (≈ 2.88 µM)		0.8 (≈ 1.44 µM)	0.4 (≈ 0.721 µM)	inhibition [7]: 51%; pIC50 [8]: 7.52; inhibition [9]: 20%; clearance [10]: 19 mL/min/kg; ED50 [11]: 3 mg/kg; ED50 [12]: 13.3 mg/kg; ED50 [13]: 16.6 mg/kg; half-life [14]: 63 min; bioavailability [15]: 95.8%; Vd [16]: 1.71 L/kg; Tmax [17]: 30 min; inhibition [18]: -3%; inhibition [19]: 78%
COc1ccc(CNC2CCN(C(=O)[C@@H](NC(=O)[C@H](CC3CCCC3)CN(O)C=O)C(C)(C)C)CC2)cc1	1.6 (≈ 3.01 µM)		12.5 (≈ 23.6 µM)		6.3 (≈ 11.9 µM)	0.8 (≈ 1.51 µM)	
CC(C)(C)[C@H](NC(=O)[C@H](CC1CCCC1)CN(O)C=O)C(=O)N1CCC(NCc2ccc[nH]2)CC1	> 50	> 50	> 50	> 50	> 50	6.3 (≈ 12.9 µM)	
CC(C)(C)[C@H](NC(=O)[C@H](CC1CCCC1)CN(O)C=O)C(=O)N1CCC(NCc2ccccc2)CC1	0.8 (≈ 1.6 µM)	> 50	3.1 (≈ 6.19 µM)	> 50	1.6 (≈ 3.2 µM)	0.8 (≈ 1.6 µM)	
CC(C)(C)[C@H](NC(=O)[C@H](CC1CCCC1)CN(O)C=O)C(=O)N1CCC(NCc2ccc3[nH]ccc3c2)CC1	6.3 (≈ 11.7 µM)	> 50	6.3 (≈ 11.7 µM)	> 50	3.1 (≈ 5.74 µM)	0.8 (≈ 1.48 µM)	
CC(C)(C)[C@H](NC(=O)[C@H](CC1CCCC1)CN(O)C=O)C(=O)N1CCC(NCc2ccc3c(c2)OCO3)CC1	0.8 (≈ 1.47 µM)	> 50	6.3 (≈ 11.6 µM)	> 50	3.1 (≈ 5.69 µM)	1.6 (≈ 2.94 µM)	
